The record followed here is ChEMBL document CHEMBL5385974, “A novel BODIPY-based theranostic agent for in vivo fluorescence imaging of cerebral Aβ and ameliorating Aβ-associated disorders in Alzheimer's disease transgenic mice” (RSC Med Chem, 2024).

Series [1] has as its target T1, Amyloid-beta precursor protein (Homo sapiens, UniProt P05067). Kind of series: Binding affinity to Amyloid beta (1 to 42) aggregates (unknown origin). A digest of the protocol:
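Fluorescence titration in which P14 (0–200 nM, in EtOH) was incubated with 5 μM Aβ42 aggregates for 30 min at room temperature. Read in a quartz cuvette at Ex 589 nm, Em 620 nm. Kd was obtained by nonlinear regression, one-site binding. n = 3; mean ± SD.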

Series [2] has as its target T1, Amyloid-beta precursor protein. Kind of series: Binding affinity to Amyloid beta (1 to 42) aggregates (unknown origin) assessed as fluorescent intensities measured after 30 mins by fluorescence spectrometry. In a few lines: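 P14 (320 nM final, in EtOH) incubated 30 min at room temperature with 0, 2, 4, 6 or 8 μM Aβ42 aggregates. Aggregates were made by shaking 50 μM Aβ42 in 10 mM PBS pH 7.4 at 100 rpm, 37 °C, 24 h. Emission spectra recorded at 600–800 nm with excitation at 589 nm.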

Series [3] in a line: Solubility of the compound in water. Particulars: buffer. In kind it is physicochemical.
Another series concerns Cerebral cortex. Put plainly: In vivo binding affinity Amyloid beta deposits in APPswe/PSEN1dE9, APP/PS1 double transgenic mouse cerebral cortex assessed as red fluorescent spot. Type of series: functional, organism-based. A digest of the protocol:
(§1)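 Frozen brain sections from perfused 12-month male APP/PS1 mice or wild-type mice. Sections were stained with ThS (10 mg mL-1), washed 3 times with 50% ethanol, then incubated with 100 μM compound for 20 min at room temperature. Confocal imaging: compound Ex 638/Em 650–700 nm, ThS Ex 488/Em 500–550 nm. n = 3.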

A further series concerns Hippocampus. Kind of series: In vivo binding affinity Amyloid beta deposits in APPswe/PSEN1dE9, APP/PS1 double transgenic mouse hippocampus assessed as red fluorescent spot. Type of series: functional, organism-based. A digest of the protocol:
as §1

For a further series, the system named is Brain. Kind of series: In vivo binding affinity Amyloid beta deposits in wild type mouse brain by fluorescence staining assay. In kind it is functional, organism-based. A digest of the protocol: as §1
The test system of series [4] is Mus musculus. Kind of series: In vivo binding affinity Amyloid beta deposits in APP/PS1 transgenic mouse assessed as Increase in fluorescence intensity at 2 mg/kg, iv measured after 5 mins by IVIS Spectrum imaging based assay relative to wild type. Type of series: functional, organism-based. A digest of the protocol:
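APP/PS1 and wild-type mice, 12 months old, heads shaved and anaesthetized with 1.5% isoflurane. Injected intravenously with 2 mg kg-1 in DMSO:Cremophor EL:0.9% saline = 5:10:85. Brain fluorescence was acquired sequentially by IVIS, with circular ROI analysis at 5 min. Ex 570 nm, Em Cy5.5. n = 3.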

Series [5] has as its target T1, Amyloid-beta precursor protein. Kind of series: Inhibition of amyloid beta 42 (unknown origin) aggregation assessed as fluorescence intensity at 0.1 equivalents measured for 24 hrs by ThT fluorescence assay. A digest of the protocol:
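Aβ42 monomer (50 μM) incubated 24 h at 37 °C with or without compound. ThT was then added from a 15 mM solution in 50 mM glycine-NaOH, and fluorescence read at Ex 425/Em 490 nm. n = 4; mean ± SD.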

For series [6] the target is unchanged. Kind of series: Inhibition of amyloid beta 42 (unknown origin) aggregation assessed as reduction in amyloid fibrils density at 50 uM measured after 24 hrs incubation by transmission electron microscopy (TEM). A digest of the protocol: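 Aβ42 (50 μM in water) mixed 1:1 with water or 100 μM compound, then shaken at 100 rpm, 37 °C, 24 h. Samples were adsorbed on carbon-coated copper grids, negatively stained with 7.5% uranium formate and imaged by TEM at 120 kV.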

For series [7], the system named is Cortical neurone. Kind of series: Neuroprotective effect against Amyloid-beta induced Sprague-Dawley rat primary cortical neurons assessed as cell viability after 9 days of pretreatment with Amyloid-beta followed by incubated with 1 uM compound for 24 hrs by MTT assay. Type of series: functional, cell-based. Particulars: time 9.0 day. In a few lines: (§2)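 Primary cortical neurons from newborn SD rat pups, cultured in neurobasal/B27 at 37 °C and used at day 9. Cells were exposed for 24 h to Aβ42 (1 μM final) premixed with compound at 0, 0.1, 0.25, 0.5, 1 or 5 μM final. MTT was then added for 4 h, formazan dissolved in DMSO and absorbance read at 490 nm. n = 3; mean ± SD.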

Series [8] relates to Cortical neurone. Put plainly: Neuroprotective effect against Amyloid-beta induced Sprague-Dawley rat primary cortical neurons assessed as cell viability after 9 days of pretreatment with Amyloid-beta followed by incubated with 5 uM compound for 24 hrs by MTT assay. Type of series: functional, cell-based. The following applies: time 9.0 day. In a few lines:
as §2
A general note: Tetrazolium assays rely on reduction of a dye to a coloured formazan, in cell work by metabolically active cells.

For series [9], the system named is Cortical neurone. Kind of series: Neuroprotective effect against Amyloid-beta induced Sprague-Dawley rat primary cortical neurons assessed as reversal of Amyloid beta-induced loss of MAP2 fluorescence signal at 1 uM by immunofluorescence staining based assay. Type of series: functional, cell-based. In a few lines: (§3)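 Primary rat cortical neurons exposed to Aβ42 with or without compound. Cells were fixed in 4% PFA and blocked with 3% BSA/0.01% Triton X-100 for 1 h. Staining was anti-MAP2 (1:200) overnight at 4 °C, then Alexa Fluor 488 secondary (1:500) for 1 h, with DAPI nuclear counterstain. MAP2 fluorescence was quantified. n = 3.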

Series [10] has as its system Cortical neurone. Kind of series: Neuroprotective effect against Amyloid-beta induced Sprague-Dawley rat primary cortical neurons assessed as reversal of Amyloid beta-induced loss of MAP2/DAPI fluorescence signal at 1 uM by immunofluorescence staining based assay. Type of series: functional, cell-based. A digest of the protocol: as §3
Series [11] concerns Cortical neurone. Kind of series: Cytotoxicity against Sprague-Dawley rat primary cortical neurons assessed as cell viability at 0.1 to 5 uM measured after 24 hrs by MTT assay. In kind it is toxicity, cell-based. The following applies: dose 0.1-5 µM.
The species entered for series [12] is Mus musculus. Put plainly: Anti-alzheimer activity against 12 month old APP/PS1 transgenic mouse model assessed as decrease in amyloid beta plaques in brain cortex region treated continuously and measured after 3 months by ThS staining based immunofluorescence assay relative to control. In kind it is functional, organism-based. A digest of the protocol: (§4)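 APP/PS1 mice dosed orally from 9 months of age for three months with 10 mg kg-1 in PEG400:HS15:0.9% saline = 25:15:60, or with vehicle alone. Wild-type mice were treated in parallel. ThS-stained plaques were counted by confocal imaging of hippocampus and cortex sections at 12 months. n = 3.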

The species entered for series [13] is Mus musculus. Kind of series: Anti-alzheimer activity against 12 month old APP/PS1 transgenic mouse model assessed as decrease in amyloid beta plaques in brain hippocampus region treated continuously and measured after 3 months by ThS staining based immunofluorescence assay relative to control. In kind it is functional, organism-based. In a few lines: as §4

For series [14], the species on record is Mus musculus. Kind of series: Antialzheimer activity in 12 month old APP/PS1 transgenic cognitive impairment mouse model assessed as reduction in error time in passage water maze treated continuously and measured after 3 months by passage water maze test. In kind it is functional, organism-based. A digest of the protocol: (§5)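 APP/PS1 mice and wild-type littermates given oral 10 mg kg-1 (PEG400:HS15:0.9% saline = 25:15:60) or vehicle from 9 to 12 months. Tested in an 80 × 50 cm passage water maze with one correct path. Training was 1-min free swims, with guidance to the platform on failure. After 4 trainings, wrong-path errors and latency to the platform were recorded. n = 6-10.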

The species entered for series [15] is Mus musculus. Kind of series: Antialzheimer activity in 12 month old APP/PS1 transgenic cognitive impairment mouse model assessed as shortening of latencies to reaching platform treated continuously and measured after 3 months by water maze test. In kind it is functional, organism-based. A digest of the protocol: as §5
For series [16], the system named is Mus musculus. Put plainly: Anti-alzheimer activity against 5 month old 5 x FAD mouse assessed as average radiation efficiency at 30 mg/kg, po treated for 1 month. In kind it is functional. The following applies: time 1 months, 730 h. In a few lines: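 5×FAD and wild-type mice imaged by IVIS after a single intravenous injection of 2.0 mg kg-1. Imaging was done at 5 months, and again at 6 months after one month of oral treatment (30 mg kg-1) or vehicle. Ex 570 nm, Em 640 nm. Read-out is average radiation efficiency. n = 3 at 5 months, n = 4 at 6 months; mean ± SD.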

Series [17] is filed under the species Mus musculus. Put plainly: Anti-alzheimer activity against transgenic mouse model assessed as decrease in amyloid beta plaques in brain hippocampus region treated continuously and measured after 3 months by ThS staining based immunofluorescence assay relative to control.

As a reminder, the Kd is a measure of binding affinity in units of concentration.

Each structure is given as a SMILES string. Activity calls are given as the source filed them. The calls are words filed in the database; no cut-off is given here.

T1 sequence (P05067 whole entry): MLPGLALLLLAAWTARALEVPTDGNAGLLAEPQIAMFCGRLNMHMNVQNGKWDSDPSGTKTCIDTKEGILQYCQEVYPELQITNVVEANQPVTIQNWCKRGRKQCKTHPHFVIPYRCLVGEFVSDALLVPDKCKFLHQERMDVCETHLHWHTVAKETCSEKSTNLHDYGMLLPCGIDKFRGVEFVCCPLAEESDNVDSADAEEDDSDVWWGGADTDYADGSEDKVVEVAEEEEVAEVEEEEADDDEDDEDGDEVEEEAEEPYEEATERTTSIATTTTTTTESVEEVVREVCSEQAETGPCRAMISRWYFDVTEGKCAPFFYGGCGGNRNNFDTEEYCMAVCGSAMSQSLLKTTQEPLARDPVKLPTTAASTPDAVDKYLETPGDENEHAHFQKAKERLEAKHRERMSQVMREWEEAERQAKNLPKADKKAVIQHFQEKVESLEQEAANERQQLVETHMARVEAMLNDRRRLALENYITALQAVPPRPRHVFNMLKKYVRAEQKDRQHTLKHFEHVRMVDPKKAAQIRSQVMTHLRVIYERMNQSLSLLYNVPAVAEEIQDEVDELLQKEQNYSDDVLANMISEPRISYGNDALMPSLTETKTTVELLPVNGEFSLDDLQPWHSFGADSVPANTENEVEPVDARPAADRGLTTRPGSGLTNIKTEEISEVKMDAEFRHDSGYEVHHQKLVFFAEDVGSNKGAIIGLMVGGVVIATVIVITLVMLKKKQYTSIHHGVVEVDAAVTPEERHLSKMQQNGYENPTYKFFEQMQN

The compound `Cc1cc(/C=C/c2ccc(N(C)C)s2)n2c1C=C1C=CC=[N+]1[B-]2(F)F` had a Kd in series [1] of 55 nM.

Consider `CC1=CC(C)=[N+]2C1=C(CCCO)c1c(C)cc(/C=C/c3cnc(N(C)C)s3)n1[B-]2(F)F`, for which the Kd in [2] came out at 78.1 nM. Also, in series [3], the solubility entry is listed as “Soluble”. The result in the series on Cerebral cortex, with Hippocampus, in the series on Mus musculus [4], with Cortical neurone [7], in the series with Cortical neurone [8] and in the series on Cortical neurone [9] was Active. The result in the series on Cortical neurone [10], in the series listed under Mus musculus [12], in the series listed under Mus musculus [13], in the series listed under Mus musculus [14], in the series filed under Mus musculus [15] and in the series listed under Mus musculus [17] was Active. In addition, in the series on Brain, the result was inactive. Moreover, in [5], the inhibition entry was “Dose-Dependent Effect”. Besides, the inhibition entry in series [6] is “Active”. Moreover, the Activity result is “Non-Toxic” in the series on Cortical neurone [11] and 5.2 10^8(p/s/cm^2/sr)/(uW/cm^2) in the series on Mus musculus [16].

`CC1=CC(C)=[N+]2C1=C(CCCN1CCNc3ccccc31)c1c(C)cc(/C=C/c3ccc(N(C)C)s3)n1[B-]2(F)F`: in series [2], the Kd came out at 27 nM.
